Experimental findings from ChEMBL document CHEMBL2203175, “Discovery and optimization of sulfonyl acrylonitriles as selective, covalent inhibitors of protein phosphatase methylesterase-1” (J Med Chem, 2011) are described below.

The target in this test is T1, Protein phosphatase methylesterase 1 (Homo sapiens) (UniProt Q9Y570).
T1 sequence (whole entry): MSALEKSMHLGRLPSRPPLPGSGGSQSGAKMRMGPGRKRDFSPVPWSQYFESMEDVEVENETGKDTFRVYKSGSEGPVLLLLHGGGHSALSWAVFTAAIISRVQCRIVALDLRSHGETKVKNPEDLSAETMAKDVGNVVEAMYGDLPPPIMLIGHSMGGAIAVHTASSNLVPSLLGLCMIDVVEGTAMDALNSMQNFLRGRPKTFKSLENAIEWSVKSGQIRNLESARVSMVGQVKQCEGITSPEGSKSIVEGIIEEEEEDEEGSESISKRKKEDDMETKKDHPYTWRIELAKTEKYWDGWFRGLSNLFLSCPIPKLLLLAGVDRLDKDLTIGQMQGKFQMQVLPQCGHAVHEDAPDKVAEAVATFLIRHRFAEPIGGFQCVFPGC
Description: Inhibition of PME1 overexpressed in HEK293T cells assessed as increase in methylated PP2A level at 20 uM after 1 hr by Western blot analysis. The class given is cell-based. Particulars: HEK-293T. In outline:
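HEK 293T cells, either stably overexpressing PME-1 or untransfected, treated in medium for 1 h at 37 °C. Total cell extract (2 mg/mL) run on reducing SDS-PAGE (10%) and blotted with demethylated-specific (4b7), methylated-specific (2A10) and total PP2A antibodies, imaged by infrared fluorescence. Mean ± SEM, n = 3, compared against DMSO-treated cells.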

Molecules are shown by their SMILES. The source made the active and inactive calls. The calls are words filed in the database; no cut-off is given here.

`N#C/C(=C\c1cccn1S(=O)(=O)c1cccc([N+](=O)[O-])c1)S(=O)(=O)c1ccc(F)cc1`: the inhibition result is “Active”.
